ChEMBL document CHEMBL3351942, “Rexinoids isolated from Sophora tonkinensis with a gene expression profile distinct from the synthetic rexinoid bexarotene” (J Nat Prod, 2014)
One block for each compound: values may come before it. Calls of active or inactive are those of the source. The calls are words filed in the database; no cut-off is given here.

What was measured:
[1] = target: T1, Retinoic acid receptor RXR-alpha (Homo sapiens) (UniProt P19793); assay: (§1) Agonist activity at human RXR-alpha expressed in HEK293 cells coexpressing with pCMX-beta-gal after 24 to 48 hrs by luciferase reporter gene assay; format: cell-based
T1 sequence (whole entry): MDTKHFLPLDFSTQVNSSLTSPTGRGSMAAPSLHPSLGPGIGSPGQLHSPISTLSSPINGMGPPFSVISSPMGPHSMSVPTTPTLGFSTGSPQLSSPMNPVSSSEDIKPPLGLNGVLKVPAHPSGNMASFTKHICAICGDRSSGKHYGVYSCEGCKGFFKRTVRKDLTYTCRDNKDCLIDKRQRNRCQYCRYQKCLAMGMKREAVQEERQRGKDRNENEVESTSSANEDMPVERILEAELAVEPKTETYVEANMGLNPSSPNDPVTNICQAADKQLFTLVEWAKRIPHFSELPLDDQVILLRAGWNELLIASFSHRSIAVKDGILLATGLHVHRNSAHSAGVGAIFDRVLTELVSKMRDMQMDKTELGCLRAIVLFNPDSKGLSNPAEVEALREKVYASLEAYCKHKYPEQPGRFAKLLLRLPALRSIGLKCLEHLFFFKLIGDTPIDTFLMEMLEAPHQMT
Procedure, shortened: (§2)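 HEK293 cells transfected by calcium phosphate with 60 ng pCMX-hRXR-α, 150 ng CRBPII-tk-Luc and 30 ng pCMX-β-gal plus carrier pUC18 (600 ng DNA per well). After 8 h the cells were washed and exposed to compound in medium with 10% FBS for 24−48 h. Luciferase was normalized to β-galactosidase. Triplicate or quadruplicate; representative of three independent experiments; EC50 from dose-response.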

[2] = Activation of LXR in mouse C2C12 cells assessed as induction of ABCA1 mRNA expression at 1 uM after 24 hrs in presence of T0901317 by quantitative RT-PCR analysis; format: cell-based
Procedure, shortened: (§3)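 C2C12 myoblasts grown in DMEM/10% FBS, differentiated at confluence in 2% horse serum, medium changed every other day for 5 days; myotubes treated 24 h with or without T0901317 (1 μM). Total RNA, DNase-treated, oligo(dT) RT from 0.5 μg, SYBR green qPCR; normalized to β-actin (delta-delta Ct), fold over vehicle; mean ± SD of four determinants, one of two experiments.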

F9 [3] = assay: Activation of RXR/RAR heterodimer in mouse F9 cells assessed as increase in CYP26A1 mRNA level at 1 uM by quantitative RT-PCR analysis; format: cell-based
Procedure, shortened: (§4)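 F9 teratocarcinoma cells on 0.2% gelatin-coated dishes in DMEM/10% FBS; 24 h exposure with or without atRA (0.1 μM). CYP26A1 mRNA by qRT-PCR normalized to β-actin, fold vs vehicle; means ± SD of three determinants, one of three experiments; ANOVA/Bonferroni.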

[4] = target: T2, Peroxisome proliferator-activated receptor delta (Mus musculus) (UniProt P35396); assay: Activation of PPARdelta in mouse C2C12 cells assessed as induction of FABP3 mRNA expression at 1 uM after 24 hrs by quantitative RT-PCR analysis; format: cell-based
T2 sequence (whole entry): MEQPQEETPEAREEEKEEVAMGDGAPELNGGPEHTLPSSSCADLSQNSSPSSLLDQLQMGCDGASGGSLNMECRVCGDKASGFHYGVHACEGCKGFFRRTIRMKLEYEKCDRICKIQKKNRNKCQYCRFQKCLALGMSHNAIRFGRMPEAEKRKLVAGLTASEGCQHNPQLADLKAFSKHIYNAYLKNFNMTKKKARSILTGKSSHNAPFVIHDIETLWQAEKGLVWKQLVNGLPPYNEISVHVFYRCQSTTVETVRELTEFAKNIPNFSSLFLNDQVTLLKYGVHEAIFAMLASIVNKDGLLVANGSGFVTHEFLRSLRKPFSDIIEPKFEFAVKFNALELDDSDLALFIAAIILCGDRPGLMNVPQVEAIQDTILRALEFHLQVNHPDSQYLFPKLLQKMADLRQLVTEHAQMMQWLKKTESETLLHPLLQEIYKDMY
Procedure, shortened: (§5)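 Differentiated C2C12 myotubes (2% horse serum, 5 days) exposed 24 h with or without PPARδ agonist GW501516 (1 μM). mRNA quantified by SYBR green real-time RT-PCR, normalized to β-actin by delta-delta Ct, and expressed as fold induction vs vehicle; means ± SD of four determinants from one of two independent experiments; one-way ANOVA with Bonferroni.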

[5] = Activation of LXR in mouse C2C12 cells assessed as induction of ApoD mRNA expression at 1 uM after 24 hrs in presence of T0901317 by quantitative RT-PCR analysis; format: cell-based; procedure, shortened: as §3
[6] = Activation of LXR in mouse C2C12 cells assessed as induction of lipoprotein lipase mRNA expression at 1 uM after 24 hrs by quantitative RT-PCR analysis; format: cell-based; procedure, shortened: as §3
[7] = target: T2, Peroxisome proliferator-activated receptor delta (Mus musculus); assay: Activation of PPARdelta in mouse C2C12 cells assessed as induction of ANGPTL4 mRNA expression at 1 uM after 24 hrs by quantitative RT-PCR analysis; format: cell-based; procedure, shortened: as §5
[8] = target: T2, Peroxisome proliferator-activated receptor delta (Mus musculus); assay: Activation of PPARdelta in mouse C2C12 cells assessed as induction of FABP3 mRNA expression at 1 uM after 24 hrs in presence of GW501516 by quantitative RT-PCR analysis; format: cell-based; procedure, shortened: as §5
3T3-L1 = assay: Activation of PPARgamma/RXR heterodimer in mouse 3T3-L1 cell assessed as induction of adipogenesis at 1 uM after 6 days by Oil red O-staining; format: cell-based
Procedure, shortened: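 3T3-L1 cells grown to confluence, 2 days later induced 48 h with 10% FBS, 5 μg/mL insulin, 0.25 μM dexamethasone, 0.5 mM IBMX, then 48 h insulin-only medium; compounds in DMSO added to postdifferentiation medium for 4 days. Formalin-fixed (10%, 1 h, RT), stained with Oil red O, washed, visualized.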

RAW264.7 [9] = assay: Activation of RXR/LXR heterodimer in mouse RAW264.7 cells assessed as potentiation of T0901317-induced increase in ABCA1 mRNA level at 1 uM by quantitative RT-PCR analysis; format: cell-based
Procedure, shortened: (§6)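 RAW264.7 macrophages in DMEM/10% FBS, exposed 24 h with or without LXR agonist T0901317; ABCA1 mRNA by SYBR green qRT-PCR, β-actin-normalized, fold vs vehicle; means ± SD of three determinants, one of three independent experiments; one-way ANOVA, Bonferroni.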

[10] = Activation of LXR in mouse C2C12 cells assessed as induction of lipoprotein lipase mRNA expression at 1 uM after 24 hrs in presence of T0901317 by quantitative RT-PCR analysis; format: cell-based; procedure, shortened: as §3
[11] = Activation of LXR in mouse C2C12 cells assessed as induction of SREBP1 mRNA expression at 1 uM after 24 hrs in presence of T0901317 by quantitative RT-PCR analysis; format: cell-based; procedure, shortened: as §3
F9 [12] = assay: Activation of RXR/RAR heterodimer in mouse F9 cells assessed as increase in CYP26A1 mRNA level at 1 uM by quantitative RT-PCR analysis in presence of atRA; format: cell-based; procedure, shortened: as §4
[13] = Activation of LXR in mouse C2C12 cells assessed as induction of ApoE mRNA expression at 1 uM after 24 hrs in presence of T0901317 by quantitative RT-PCR analysis; format: cell-based; procedure, shortened: as §3
[14] = Activation of LXR in mouse C2C12 cells assessed as induction of FAS mRNA expression at 1 uM after 24 hrs in presence of T0901317 by quantitative RT-PCR analysis; format: cell-based; procedure, shortened: as §3
RAW264.7 [15] = assay: Activation of RXR/LXR heterodimer in mouse RAW264.7 cells assessed as increase in ABCA1 mRNA level at 1 uM by quantitative RT-PCR analysis; format: cell-based; procedure, shortened: as §6
Homo sapiens = species: Homo sapiens; assay: Activation of RXR/VDR heterodimer in human hepatoma cells assessed as increase in CYP24A1 mRNA level at 1 uM by quantitative RT-PCR analysis; format: cell-based
Procedure, shortened: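 HLE hepatoma cells treated 24 h with or without VD3 (0.1 μM); CYP24A1 mRNA by SYBR green qRT-PCR normalized to β-actin (delta-delta Ct), fold over vehicle; means ± SD of three determinants, representative of three experiments.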

[16] = target: T2, Peroxisome proliferator-activated receptor delta (Mus musculus); assay: Activation of PPARdelta in mouse C2C12 cells assessed as induction of CPT1A mRNA expression at 1 uM after 24 hrs by quantitative RT-PCR analysis; format: cell-based; procedure, shortened: as §5
[17] = target: T1, Retinoic acid receptor RXR-alpha (Homo sapiens); assay: Agonist activity at human RXR-alpha expressed in HEK293 cells coexpressing with pCMX-beta-gal at 10 uM after 24 to 48 hrs by luciferase reporter gene assay; format: cell-based
[18] = target: T1, Retinoic acid receptor RXR-alpha (Homo sapiens); assay: Agonist activity at human RXR-alpha expressed in HEK293 cells coexpressing with pCMX-beta-gal at 10 uM after 24 to 48 hrs by luciferase reporter gene assay in presence of PA452 pan-antagonist; format: cell-based
Procedure, shortened: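 RXRα reporter in HEK293: cotransfected with RXRα expression vector, luciferase reporter and pCMX-β-gal. Eight hours after transfection, cells were treated with test compound at 10 μM with or without the RXR pan-antagonist PA452 (10 μM). Luciferase was normalized to β-galactosidase. Means ± SD of three determinants; representative of three experiments; one-way ANOVA with Bonferroni's t-test.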

[19] = target: T1, Retinoic acid receptor RXR-alpha (Homo sapiens); assay: Binding affinity to RXRalpha (unknown origin) by receptor-SRC1 cofactor complex formation assay
Procedure, shortened: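 Ligand-dependent binding of RXR isotype to coactivator SRC-1 in an NR cofactor kit, detected with HRP-conjugated anti-RXR antibody at OD450. The full agonist CD3254 defined 100% and vehicle 0%. Efficacy was taken as maximum B/Bmax% and potency as EC50.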

[20] = target: T3, Retinoic acid receptor RXR-alpha (Homo sapiens, UniProt P19793); assay: as §1; format: cell-based; procedure, shortened: as §2
T3 sequence (P19793 whole entry): T1 sequence (whole entry)

ED50 [1]: 50 µM
SMILES: CC/C=C\C/C=C\C/C=C\C/C=C\C/C=C\C/C=C\CCC(=O)O

ED50 [1]: 3 µM
SMILES: CC(C)CCC[C@@H](C)CCC[C@@H](C)CCCC(C)CC(=O)O (stereo partly specified)

ED50 [1]: 4.9 µM
SMILES: C=C1C(=O)O[C@H]2C[C@@H](C)[C@@H]3C=CC(=O)[C@@]3(C)[C@@H](OC(C)=O)[C@H]12

Activity [4]: Active | Activity [7]: Active | Activity [8]: Active | Activity [16]: Active
SMILES: C=C(c1ccc(C(=O)O)cc1)c1cc2c(cc1C)C(C)(C)CCC2(C)C
Activity [2]: Active | Activity (F9 [3]): Active | Activity [5]: Active | Activity [6]: inactive | Activity (3T3-L1): Active | Activity (RAW264.7 [9]): Active | Activity [10]: inactive | Activity [11]: Active | Activity (F9 [12]): Active | Activity [13]: Active | Activity [14]: Active | Activity (RAW264.7 [15]): Active | Activity (Homo sapiens): Active

ED50 [1]: 11.8 µM
SMILES: C=CCc1ccc(O)c(-c2ccc(O)c(CC=C)c2)c1

Activity [17]: inactive
SMILES: CC(C)=CCc1cc([C@@H]2CC(=O)c3ccc(O)c(CC=C(C)C)c3O2)cc(CC=C(C)C)c1O

Activity [18]: inactive | Activity [19]: inactive | Activity [1]: Dose-dependent effect | EC50 [20]: 0.78 µM
SMILES: CC(C)=CCc1cc([C@@H]2CC(=O)c3ccc(O)c(CC=C(C)C)c3O2)cc2c1OC(C)(C)C(O)C2 (stereo partly specified)
